This note sets out measurements from ChEMBL document CHEMBL4732101, “Novel quinolone-based potent and selective HDAC6 inhibitors: Synthesis, molecular modeling studies and biological investigation” (Eur J Med Chem, 2021).

Data set [1] concerns the target T1, Protein deacetylase HDAC6 (Homo sapiens, UniProt Q9UBN7).
T1 sequence (Q9UBN7 whole entry): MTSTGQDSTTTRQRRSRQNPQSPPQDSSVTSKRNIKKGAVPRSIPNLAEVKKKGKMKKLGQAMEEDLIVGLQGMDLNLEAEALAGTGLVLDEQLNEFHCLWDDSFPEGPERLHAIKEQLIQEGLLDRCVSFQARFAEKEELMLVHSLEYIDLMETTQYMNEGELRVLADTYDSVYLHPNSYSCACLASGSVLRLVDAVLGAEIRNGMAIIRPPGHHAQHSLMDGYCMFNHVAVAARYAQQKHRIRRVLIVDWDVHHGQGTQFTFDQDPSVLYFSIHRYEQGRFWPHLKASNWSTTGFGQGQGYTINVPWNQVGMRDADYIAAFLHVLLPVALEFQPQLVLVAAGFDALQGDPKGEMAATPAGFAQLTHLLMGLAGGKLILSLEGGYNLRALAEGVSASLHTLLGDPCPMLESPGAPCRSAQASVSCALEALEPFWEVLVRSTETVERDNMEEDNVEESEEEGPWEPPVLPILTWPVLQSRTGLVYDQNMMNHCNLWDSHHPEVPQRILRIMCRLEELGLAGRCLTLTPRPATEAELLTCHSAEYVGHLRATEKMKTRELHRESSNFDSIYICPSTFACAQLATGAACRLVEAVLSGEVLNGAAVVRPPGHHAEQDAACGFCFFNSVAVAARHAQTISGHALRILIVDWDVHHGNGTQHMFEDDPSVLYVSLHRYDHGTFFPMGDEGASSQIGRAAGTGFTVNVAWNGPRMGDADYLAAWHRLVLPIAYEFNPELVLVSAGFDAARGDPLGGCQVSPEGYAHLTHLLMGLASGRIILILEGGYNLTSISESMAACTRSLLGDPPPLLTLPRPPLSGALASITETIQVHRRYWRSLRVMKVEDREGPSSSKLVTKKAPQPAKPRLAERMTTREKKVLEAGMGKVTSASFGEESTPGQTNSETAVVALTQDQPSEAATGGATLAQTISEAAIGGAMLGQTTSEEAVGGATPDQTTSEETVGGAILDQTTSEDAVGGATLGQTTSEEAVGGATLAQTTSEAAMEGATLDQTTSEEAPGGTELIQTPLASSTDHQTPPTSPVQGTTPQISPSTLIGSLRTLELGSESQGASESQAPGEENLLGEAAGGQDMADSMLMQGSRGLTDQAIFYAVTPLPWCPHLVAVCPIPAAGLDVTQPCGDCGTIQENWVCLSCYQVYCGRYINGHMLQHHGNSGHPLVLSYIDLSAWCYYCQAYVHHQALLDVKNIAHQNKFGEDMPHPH
Nature of the data set: Inhibition of recombinant human full length N-terminal GST-tagged HDAC6 expressed in baculovirus infected Sf9 cells using Z-(Ac)Lys-AMC as substrate measured after 90 mins by fluorescence assay.

The target in data set [2] is T2, HDAC1 (histone deacetylase 1) (Homo sapiens, UniProt Q13547). The data set can be described thus: Inhibition of recombinant human C-terminal FLAG/His-tagged HDAC1 (1 to 482 residues) expressed in Sf9 insect cells at 50 uM using Z-(Ac)Lys-AMC as substrate measured after 90 mins by fluorescence assay relative to control. To be noted: probe Z-(Ac)Lys-AMC. The essentials:
(§1)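 Incubated with inhibitor in DMSO and fluorogenic substrate Z-(Ac)Lys-AMC (126 µM, as added) for 90 min at 37 °C. Stopped with trichostatin A plus trypsin for 30 min at 37 °C; fluorescence read at ex 390/em 460 nm.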

In data set [3] the target is T2, HDAC1 (histone deacetylase 1). The data set can be described thus: Inhibition of recombinant human C-terminal FLAG/His-tagged HDAC1 (1 to 482 residues) expressed in Sf9 insect cells at 25 uM using Z-(Ac)Lys-AMC as substrate measured after 90 mins by fluorescence assay relative to control. The note with it: probe Z-(Ac)Lys-AMC. Summed up: as §1
The target is the same in data set [4]. The data set can be described thus: Inhibition of recombinant human C-terminal FLAG/His-tagged HDAC1 (1 to 482 residues) expressed in Sf9 insect cells at 10 uM using Z-(Ac)Lys-AMC as substrate measured after 90 mins by fluorescence assay relative to control. The note with it: probe Z-(Ac)Lys-AMC. Summed up:
as §1

Data set [5] has the same target. The data set can be described thus: Inhibition of recombinant human C-terminal FLAG/His-tagged HDAC1 (1 to 482 residues) expressed in Sf9 insect cells at 1 uM using Z-(Ac)Lys-AMC as substrate measured after 90 mins by fluorescence assay relative to control. The note with it: probe Z-(Ac)Lys-AMC. Summed up:
as §1

Data set [6] has as its target Histone deacetylase 1 (Homo sapiens, UniProt Q13547). The data set can be described thus: Inhibition of recombinant human C-terminal FLAG/His-tagged HDAC1 (1 to 482 residues) expressed in Sf9 insect cells using Z-(Ac)Lys-AMC as substrate measured after 90 mins by fluorescence assay. Summed up: as §1
For data set [7], the target named is T3, Histone deacetylase 8 (Homo sapiens, UniProt Q9BY41).
T3 sequence (Q9BY41 whole entry): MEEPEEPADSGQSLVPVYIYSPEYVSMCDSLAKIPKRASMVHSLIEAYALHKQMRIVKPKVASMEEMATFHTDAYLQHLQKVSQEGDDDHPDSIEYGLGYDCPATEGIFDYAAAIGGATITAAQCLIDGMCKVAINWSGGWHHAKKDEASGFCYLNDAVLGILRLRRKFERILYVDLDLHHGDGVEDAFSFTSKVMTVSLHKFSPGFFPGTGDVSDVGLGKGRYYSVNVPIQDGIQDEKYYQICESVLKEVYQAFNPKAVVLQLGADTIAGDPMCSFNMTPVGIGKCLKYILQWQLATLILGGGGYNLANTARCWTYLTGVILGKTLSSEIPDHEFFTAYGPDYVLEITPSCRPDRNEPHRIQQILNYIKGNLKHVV
The data set can be described thus: Inhibition of recombinant human HDAC8 using Fluor-de-Lys as substrate measured after 1 hr by fluorescence assay.

Data set [8] relates to NIH3T3. Nature of the data set: Cytotoxicity against mouse NIH/3T3 cells assessed as reduction in cell viability after 24 hrs by neutral red uptake assay. The format is cell-based. To be noted: NIH3T3, 24 h. The essentials:
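NIH3T3 fibroblasts seeded at 5 x 10^4 per well and cultured 24 h at 37 °C, 5% CO2. DMSO-solubilized samples added at 8 to 160 µM for 24 h; medium as negative control. Neutral Red medium applied 3 h, dye desorbed in acetic acid/ethanol, absorbance read at 540 nm. Three experiments, six replicates per concentration; viability normalized to % control.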

Data set [9] in a line: Mutagenicity in Salmonella typhimurium TA98 at 5 to 230 uM measured after 90 mins in presence of rat liver S9 fraction by Ames test. The format is toxicity, subcellular. To be noted: salmonella enterica subsp. enterica serovar typhimurium, s9, 1.5 h, dose 5-230 µM. (The Ames test detects mutagens through reverse mutation in bacteria.)
Data set [10] is described as follows: Mutagenicity in Salmonella typhimurium TA100 at 5 to 230 uM measured after 90 mins in presence of rat liver S9 fraction by Ames test. The note with it: salmonella enterica subsp. enterica serovar typhimurium, s9, 1.5 h, dose 5-230 µM. The format is toxicity, subcellular.
Data set [11] in a line: Mutagenicity in Salmonella typhimurium TA98 at 5 to 230 uM measured after 90 mins in absence of rat liver S9 fraction by Ames test. The format is toxicity. To be noted: salmonella enterica subsp. enterica serovar typhimurium, 1.5 h, dose 5-230 µM.
Data set [12] in a line: Mutagenicity in Salmonella typhimurium TA100 at 5 to 230 uM measured after 90 mins in absence of rat liver S9 fraction by Ames test. The format is toxicity. To be noted: salmonella enterica subsp. enterica serovar typhimurium, s9, 1.5 h, dose 5-230 µM.
Data set [13] is described as follows: Solubility of compound in pH 3 buffer at 250 uM measured after 24 hrs by HPLC/UV/DAD method. The format is physicochemical. The note with it: pH 3, 24 h. The essentials:
(§2)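 10 mM DMSO stock diluted to 250 µM (2.5% DMSO) in 50 mM acetic acid, pH 3.0, and shaken 24 h at 25 °C. For solubility, samples filtered, diluted 1:2, quantified by HPLC-UV at 254 nm against a standard. For stability, percent remaining taken as the 24 h peak area over the T0 peak area. Triplicate analyses averaged.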

Data set [14] in a line: Stability of compound in pH 3 buffer assessed as parent compound remaining at 250 uM measured after 24 hrs by HPLC/UV/DAD method. The format is physicochemical. The note with it: read-out: Stabilty. The essentials: as §2

Histone deacetylase 1, sequence (Q13547 whole entry, the tested form may be a part): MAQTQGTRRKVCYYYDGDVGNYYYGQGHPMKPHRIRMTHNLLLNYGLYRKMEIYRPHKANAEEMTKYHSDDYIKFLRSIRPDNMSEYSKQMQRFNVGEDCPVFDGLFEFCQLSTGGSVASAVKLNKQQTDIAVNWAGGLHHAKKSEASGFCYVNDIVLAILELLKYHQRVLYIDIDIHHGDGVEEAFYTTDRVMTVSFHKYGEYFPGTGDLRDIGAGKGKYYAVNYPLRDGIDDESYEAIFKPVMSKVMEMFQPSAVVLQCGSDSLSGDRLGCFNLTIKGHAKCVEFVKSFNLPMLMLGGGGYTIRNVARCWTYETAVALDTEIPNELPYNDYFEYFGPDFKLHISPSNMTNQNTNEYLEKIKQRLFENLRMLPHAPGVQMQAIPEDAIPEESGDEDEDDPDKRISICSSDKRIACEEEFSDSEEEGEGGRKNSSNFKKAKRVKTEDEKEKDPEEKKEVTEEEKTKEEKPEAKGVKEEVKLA
T2 sequence (Q13547 whole entry, the tested form may be a part): as above

Usually IC50 stands for the midpoint of a concentration-inhibition curve. What is called inhibition is the relative decrease from the control value, in per cent. For the compound `O=C(NO)c1ccc(Cn2c(=O)c(O)c(-c3cccnc3)c3ccccc32)cc1`, the IC50 in data set [1] came to 296 nM. For the same compound, the inhibition at 1.5 h, 50 µM in data set [2] was 96%. For the same compound, the inhibition at 1.5 h, 25 µM in data set [3] came out at 82%. Further, the inhibition at 1.5 h, 10 µM in data set [4] was determined as 36%. The inhibition at 1.5 h, 1 µM in data set [5] was less than 10%.
With `Cn1c(=O)c(OCc2ccc(C(=O)NO)cc2)c(C2CCCCC2)c2ccccc21`, the IC50 was 3000 nM in data set [6], 33 nM in data set [1], 1640 nM in data set [7] and 18000 nM in data set [8]. Further, the Kapp in data set [7] (human, 1 h) amounted to 1.93 µM. Moreover, the Activity entry in data set [9], in [10], in data set [11] and in data set [12] was “Non-Toxic” throughout.
With `O=C(NO)c1ccc(COc2c(-c3ccccc3)c3ccccc3n(Cc3ccncc3)c2=O)cc1`, the IC50 is 1200 nM in data set [6] and 84.1 nM in [1]. Moreover, in data set [13], the solubility entry was “Soluble”. Moreover, the remaining at 24 h, 250 µM in data set [14] is more than 95%.
On to `C#CCn1c(=O)c(OCc2ccc(C(=O)NO)cc2)c(-c2ccccc2)c2ccccc21`, for which the results for the IC50 in data set [6] and in data set [1] were 6100 nM and 82.3 nM, respectively.
Regarding `Cn1c(=O)c(OCc2ccc(C(=O)NO)cc2)c(-c2ccccc2)c2ccccc21`, the IC50 in data set [1] stood at 519 nM. In [2], the inhibition at 1.5 h, 50 µM turned out to be 80%. The inhibition at 1.5 h, 25 µM in data set [3] was determined as 46%. In addition, in [4], the inhibition at 1.5 h, 10 µM turned out to be 26%. Moreover, the inhibition at 1.5 h, 1 µM in [5] was less than 10%.
Turning to `Cn1c(=O)c(OCc2ccc(C(=O)NO)cc2)c(-c2cccnc2)c2ccccc21`, the IC50 in [6] came to 5010 nM; in data set [1], 46 nM.
The corresponding values for `O=C(NO)c1ccc(COc2c(-c3cccnc3)c3ccccc3n(Cc3ccncc3)c2=O)cc1` are 1700 nM and 45.3 nM.
As for `O=C(NO)c1ccc(COc2c(-c3ccccc3)c3ccccc3n(Cc3ccccc3)c2=O)cc1`, in data set [1], the IC50 amounted to 176 nM. The inhibition at 1.5 h, 50 µM in data set [2] came out at 97%. Also, in data set [3], the inhibition at 1.5 h, 25 µM came to 93%. The inhibition at 1.5 h, 10 µM in [4] worked out at 76%. Also, the inhibition at 1.5 h, 1 µM in data set [5] worked out at 17%.
On to `O=C(NO)c1ccc(Cn2c(=O)c(O)c(-c3ccccc3)c3ccccc32)cc1`, for which the IC50 was determined as 11000 nM in [6] and 308 nM in data set [1].
With `O=C(NO)c1ccc(Cn2c(=O)c(OCc3ccccc3)c(-c3ccccc3)c3ccccc32)cc1`, the IC50 in data set [6] came to 5500 nM; in [1], 84.5 nM.
On to `COc1c(-c2ccccc2)c2ccccc2n(Cc2ccc(C(=O)NO)cc2)c1=O`, for which the results for the IC50 in data set [6], in data set [1] and in data set [8] were 4500 nM, 61.6 nM and 90000 nM, respectively. For the same compound, the solubility entry in data set [13] is listed as “Soluble”. Besides, the remaining at 24 h, 250 µM in data set [14] was more than 95%. For the same compound, the Activity entry in data set [9], in data set [10], in [11] and in [12] was “Non-Toxic” throughout.
As to `O=C(NO)c1ccc(COc2c(-c3ccccc3)c3ccccc3n(C3CCN(Cc4ccccc4)CC3)c2=O)cc1`, the IC50 in data set [1] came to 870 nM. The inhibition at 1.5 h, 50 µM in [2] amounted to 79%. In addition, the inhibition at 1.5 h, 25 µM in [3] amounted to 67%. For the same compound, in data set [4], the inhibition at 1.5 h, 10 µM stood at 46%. Further, in data set [5], the inhibition at 1.5 h, 1 µM is less than 10%.
As for `O=C(NO)c1ccc(COc2c(-c3cccnc3)c3ccccc3n(Cc3ccccc3)c2=O)cc1`, the figures for the IC50 in [6] and in data set [1] were 2500 nM and 25.6 nM, respectively.
